Data taken from ChEMBL document CHEMBL1134616, “Novel 7-oxyiminomethyl derivatives of camptothecin with potent in vitro and in vivo antitumor activity” (J Med Chem, 2001).

Assay: Cytotoxicity against human non-small-cell lung carcinoma cell line H460 (NSCLC-H460)
Format: functional, cell-based
Procedure, shortened: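 Logarithmically growing cells were seeded in duplicate, exposed to drug for 1 h starting 24 h after seeding, and counted by Coulter counter 72 h after exposure. Drug was dissolved in DMSO before dilution. The IC50 is the concentration giving a 50% decrease in growth relative to untreated control.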

SMILES	IC50
CC[C@@]1(O)C(=O)OCc2c1cc1n(c2=O)Cc2c-1nc1ccccc1c2/C=N/OCC(=O)NCCCN	5.2 µM
CC[C@@]1(O)C(=O)OCc2c1cc1n(c2=O)Cc2c-1nc1ccccc1c2/C(=N/O)c1ccccc1	5.13 µM
CC[C@@]1(O)C(=O)OCc2c1cc1n(c2=O)Cc2c-1nc1ccc(OC)cc1c2/C=N/OC(C)(C)C	0.07 µM
CC[C@@]1(O)C(=O)OCc2c1cc1n(c2=O)Cc2c-1nc1ccccc1c2/C=N/OC(C)(C)CO	0.34 µM
CC[C@@]1(O)C(=O)OCc2c1cc1n(c2=O)Cc2c-1nc1ccccc1c2/C=N/OC(c1ccccc1)(c1ccccc1)c1ccccc1	1.45 µM
CC[C@@]1(O)C(=O)OCc2c1cc1n(c2=O)Cc2c(/C=N/OC(C)(C)C)c3ccccc3[n+]([O-])c2-1	0.07 µM
CC[C@@]1(O)C(=O)OCc2c1cc1n(c2=O)Cc2c-1nc1ccccc1c2/C=N/OCc1c(F)c(F)c(F)c(F)c1F	0.028 µM
CC[C@@]1(O)C(=O)OCc2c1cc1n(c2=O)Cc2c-1nc1ccccc1c2/C=N/OCCN1CCOCC1	0.08 µM
CC[C@@]1(O)C(=O)OCc2c1cc1n(c2=O)Cc2c-1nc1ccccc1c2/C=N/OCCC1CCCN(C)C1 (stereo partly drawn)	0.1 µM
CC[C@@]1(O)C(=O)OCc2c1cc1n(c2=O)Cc2c-1nc1ccc(O)cc1c2/C=N/OC(C)(C)C	0.13 µM
CC[C@@]1(O)C(=O)OCc2c1cc1n(c2=O)Cc2c-1nc1ccccc1c2/C=N/OCc1ccc([N+](=O)[O-])cc1	0.017 µM
CC[C@@]1(O)C(=O)OCc2c1cc1n(c2=O)Cc2c-1nc1ccccc1c2/C=N/OCC(=O)O	2.33 µM
CC[C@@]1(O)C(=O)OCc2c1cc1n(c2=O)Cc2c-1nc1ccccc1c2/C=N/OCc1ccc(-c2ccccc2)cc1	0.28 µM
CC[C@@]1(O)C(=O)OCc2c1cc1n(c2=O)Cc2c-1nc1ccccc1c2/C=N/OC[C@H]1O[C@@H]2OC(C)(C)O[C@@H]2[C@H]2OC(C)(C)O[C@H]21	0.36 µM
CC[C@@]1(O)C(=O)OCc2c1cc1n(c2=O)Cc2c-1nc1ccccc1c2/C=N/Oc1ccccc1	0.16 µM
CC[C@@]1(O)C(=O)OCc2c1cc1n(c2=O)Cc2c-1nc1ccccc1c2/C=N/OCC(=O)NCCCNC(=O)OC(C)(C)C	1.7 µM
CC[C@@]1(O)C(=O)OCc2c1cc1n(c2=O)Cc2c-1nc1ccccc1c2/C=N/OC(=O)c1ccccc1	1.77 µM
CC[C@@]1(O)C(=O)OCc2c1cc1n(c2=O)Cc2c-1nc1ccccc1c2/C=N/OCC(=O)NCCCNS(=O)(=O)c1ccccc1[N+](=O)[O-]	3 µM
CC[C@@]1(O)C(=O)OCc2c1cc1n(c2=O)Cc2c-1nc1ccccc1c2/C=N/OC(C)(C)C(=O)O	48 µM

SMILES	IC50
CC[C@@]1(O)C(=O)OCc2c1cc1n(c2=O)Cc2c-1nc1ccccc1c2/C=N/OCCN	0.49 µM
CC[C@@]1(O)C(=O)OCc2c1cc1n(c2=O)Cc2c-1nc1ccccc1c2/C=N/OCc1ccc(C)cc1	0.02 µM
CC[C@@]1(O)C(=O)OCc2c1cc1n(c2=O)Cc2c-1nc1ccccc1c2/C=N/OCc1c2ccccc2cc2ccccc12	0.19 µM
CC[C@@]1(O)C(=O)OCc2c1cc1n(c2=O)Cc2c-1nc1ccccc1c2/C=N/OCCN(C)C	0.3 µM
CC[C@@]1(O)C(=O)OCc2c1cc1n(c2=O)Cc2c-1nc1ccccc1c2/C(C)=N/OCc1ccccc1	0.13 µM
CC[C@@]1(O)C(=O)OCc2c1cc1n(c2=O)Cc2c-1nc1ccccc1c2/C=N/OCC1CO1 (stereo partly drawn)	0.02 µM
CC[C@@]1(O)C(=O)OCc2c1cc1n(c2=O)Cc2c-1nc1ccccc1c2/C=N/OC(C)(C)C(=O)OC(C)(C)C	0.14 µM
CC[C@@]1(O)C(=O)OCc2c1cc1n(c2=O)Cc2c-1nc1ccccc1c2/C=N/O	0.032 µM
C=CCO/N=C/c1c2c(nc3ccccc13)-c1cc3c(c(=O)n1C2)COC(=O)[C@]3(O)CC	0.06 µM
CC[C@@]1(O)C(=O)OCc2c1cc1n(c2=O)Cc2c(/C=N/OC)c3ccccc3[n+]([O-])c2-1	2.4 µM
CC[C@@]1(O)C(=O)OCc2c1cc1n(c2=O)Cc2c-1nc1ccc(O)cc1c2/C=N/OC	0.2 µM
CC[C@@]1(O)C(=O)OCc2c1cc1n(c2=O)Cc2c-1nc1ccccc1c2/C=N/OC	0.04 µM
CC[C@@]1(O)C(=O)OCc2c1cc1n(c2=O)Cc2c-1nc1ccccc1c2/C=N/OCc1ccc(N)cc1	0.025 µM
CCc1c2c(nc3ccc(O)cc13)-c1cc3c(c(=O)n1C2)COC(=O)[C@]3(O)CC [7-ETHYL-10-HYDROXYCAMPTOTHECIN]	0.08 µM
CC[C@@]1(O)C(=O)OCc2c1cc1n(c2=O)Cc2c-1nc1ccccc1c2/C=N/OCC1O[C@H](O)C(O)[C@H](O)[C@H]1O (stereo partly drawn)	32 µM
CC[C@@]1(O)C(=O)OCc2c1cc1n(c2=O)Cc2c-1nc1ccccc1c2/C=N/OCc1ccccc1	0.03 µM
CC[C@@]1(O)C(=O)OCc2c1cc1n(c2=O)Cc2cc3ccccc3nc2-1 [CAMPTOTHECIN]	0.33 µM
CC[C@@]1(O)C(=O)OCc2c1cc1n(c2=O)Cc2c-1nc1ccccc1c2/C=N/OCc1ncc[nH]1	0.21 µM
CC[C@@]1(O)C(=O)OCc2c1cc1n(c2=O)Cc2c-1nc1ccccc1c2/C=N/OCc1ccncc1	0.03 µM
